# Bioassay records: PubChem BioAssay, Broad Institute
# rRNA inh HTS: inhibitors of bacterial rRNA selective over humanized ribosomes. GFP signal change (wild-type ribosome), % (test concentration not listed). E. coli WT GFP vs humanized-ribosome RFP mutants, fluorescence, 24 h; active compounds read low; DMSO median 0, no signal -100. 350,000 tested, 1.6% active. AID 720706;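 active = significant combined selectivity score with lowered wild-type GFP, culture density cut under 30%, mutant RFP and density less affected; inactive = any of these conditions unmet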
# HIV Env fusion: blocks HIV Env-driven cell-cell fusion; HeLa-JRFL Env/CEM21 cell fusion, luciferase; inhibition, % at 12.3 µM; AID 651610; 360,000 tested, 1.1% active;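 active = mean replicate inhibition score of at least 50 and every replicate individually at or above 50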;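 note: 0% = plate neutral controls and 100% = maraviroc near 300 nM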
# PGC1a acetyl inh: modulators of PGC1a acetylation | inhibition, % at 15.6 µM | U2OS PGC1a acetylation, AlphaScreen anti-acetyl-lysine; with virally co-expressed GCN5 acetyltransferase | AID 651687 | 350,000 tested, 0.17% active;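 active = every replicate shows inhibition of at least 40%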;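 note: 0% = neutral control wells and 100% = positive control wells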
# ERAP1 inh: inhibitors of human ERAP1 aminopeptidase. 340,000 tested, 0.15% active. recombinant ERAP1, Leu-AMC fluorescence, 60 min. Q9NZ08. inhibition, % at 10.7 µM;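 active = mean replicate inhibition of at least 30%, or all replicates individually reaching that 30% level; inactive = mean below 30% and not every replicate reaching it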;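 note: 0% = neutral control wells and 100% = L-leucinethiol positive control wells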
# Cneo AK release: causes C. neoformans cell lysis; adenylate kinase release luminescence, 4 h; normalised: neutral wells 0, clomiphene wells 100; lysis activity, % at 15 µM; 360,000 tested, 0.2% active;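 active = mean lysis activity across replicates of at least 80%, whatever share of replicates individually reach that level; inactive = mean lysis activity below 80%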
#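 Assay system: Cryptococcus neoformans yeast cells / Dosing: single-point compound dose / Timing: 4 h at 37 °C static, read 1 h later / Measured by: luminescence of released adenylate kinase using an AK detection reagent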
# FGF22 binding: FGF22 (human) thermal shift binding. Q9HCT0. activity (Tm shift, normalised), % at 9.99 µM. 340,000 tested, 1.5% active. recombinant FGF22 thermal shift, SYPRO orange fluorescence; percent of sucrose octasulfate shift, DMSO zero;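 active = mean Tm shift, scaled 0 neutral to 100 positive control, at about 1.3% or above, every replicate too, limit read from the data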
# Target sequence (Q9HCT0 whole entry, looked up): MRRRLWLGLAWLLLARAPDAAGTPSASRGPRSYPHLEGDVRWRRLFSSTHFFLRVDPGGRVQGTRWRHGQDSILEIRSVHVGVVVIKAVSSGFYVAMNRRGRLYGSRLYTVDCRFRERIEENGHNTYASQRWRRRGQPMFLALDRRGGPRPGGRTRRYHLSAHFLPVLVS
# Active calls of the source: *; x = no result shown; ! = not active in a repeat; [ ] = dose if it differs, or a comment. This is a sample that favours compounds with a hit; in the whole collection about 3.5% have one here.
SMILES,rRNA inh HTS,HIV Env fusion,PGC1a acetyl inh,ERAP1 inh,Cneo AK release,FGF22 binding
Cc1ccc(NC(=O)NCCN2CCCCC2)cc1,6,-96,-1,-2,-2,0
Cc1ccc(S(=O)(=O)c2cc3ccccc3oc2=Nc2ccc3c(c2)OCO3)cc1,x,-48,x,x,x,x
O=C(CN(C(=O)c1csnn1)c1cccc(F)c1)NCc1ccc2c(c1)OCO2,-3,0,x,0,1,43*
CC(C)NC(=O)Nc1ccc2c(c1)CC(=O)N([C@@H](C)CO)C[C@@H](C)[C@H](CN(C)C(=O)Nc1ccc3c(c1)OCO3)O2,5,-6[16.7 µM],10,-3,85*,-1
CCOc1cc(/C=N/NC(=O)c2ccc(CN3CCOCC3)cc2)ccc1OCc1ccccc1,x,56*,-5,x,2,x
Cc1[nH]n(-c2ccccc2)c(=O)c1C=Nc1cccc2cccnc12,x,57*,x,x,x,x
CCCNC(=O)C[C@@H]1CC[C@H]2[C@@H](COC[C@@H](O)CN2C(=O)CC)O1,-1,x,2,1,4,0
O=C(NC[C@H]1N[C@H](CO)[C@@H]1c1ccc(C2=CCCC2)cc1)C1CCC1,0,x,x,0,x,x
CCC(C)C(NC(N)=O)C(=O)Nc1ccc(C(=O)OC)cc1 (stereo not given),3,-6,-4,1,0,43*
CC(=O)N/C(=C\c1cccc([N+](=O)[O-])c1)C(=O)NC(C)C,10,-24,-3,-4,20,0
O=C(COc1cccc2ccccc12)NNC(=O)Nc1ccccc1,-33*,-89,-8,0,-2,x
Cc1ccc(S(=O)(=O)Nc2cccc(Cl)c2)cc1NC(=O)c1cccnc1,-15,8,-19,5,0,0
COc1ccc(C)cc1S(=O)(=O)N(C)CC(=O)N1CCC(C(N)=O)CC1,0,4,-1,-3,1,43*
C[C@H](CO)N1C[C@H](C)[C@@H](CN(C)C(=O)Nc2ccc(C(F)(F)F)cc2)Oc2c(cccc2N(C)C)C1=O,-11,3[16.7 µM],-2,-4,0,0
Cc1cc(-n2c(C)cc(C(=O)CCl)c2C)no1,12,-84,x,0,x,43
COc1ccc(N2CCN(C(=O)Cc3nn(C)c(=O)c4ccccc34)CC2)cc1,x,61*,11,x,0,x
Cc1ccc(C)c(N2CCN(S(=O)(=O)c3ccc4c(c3)NC(=O)CC(=O)N4)CC2)c1,-34,9,-4,3,1,0
CCN(Cc1ccccc1)c1ccc(/C=N/NS(=O)(=O)c2ccc(C)c([N+](=O)[O-])c2)cc1,-34*,1,x,-1,x,0
O=C(c1cccc(F)c1)N1CC(=O)N2[C@H](CO)[C@H](c3ccc(C#Cc4ccc(F)cc4)cc3)[C@@H]2C1,-12,x,0,1,x,x
C[C@@H]1CN([C@@H](C)CO)C(=O)c2cc(NC(=O)Cc3ccccc3)ccc2O[C@H]1CN(C)C(=O)Nc1ccc(C(F)(F)F)cc1,-1,6[16.7 µM],4,0,-1,x
Cc1cc(C)cc(N=c2c([N+](=O)[O-])nn(-c3ccc4c(c3)OCCO4)n2O)c1,0,65*,4,-3,-3,0
C[C@H]1CN([C@@H](C)CO)C(=O)Cc2cc(NC(=O)Cc3ccccc3)ccc2O[C@H]1CN(C)S(=O)(=O)c1ccccc1,-1,73*[16.7 µM],4,2,1,0
COc1cc(NC(=O)c2ccc(C(C)(C)C)cc2)c(OC)cc1NC(=O)CN1CCCCC1,-5,24,-2,12,2,0
Cc1c(C)n2c(SCC(=O)Nc3ccc4c(c3)OCCO4)nnc2[nH]c1=O,-3,x,x,2,7,44*
CCN(CC)C(=O)Cn1cc(S(=O)(=O)CC(=O)Nc2cc(C)on2)c2ccccc21,11,13,2,-5,0,0
SMILES,rRNA inh HTS,HIV Env fusion,PGC1a acetyl inh,ERAP1 inh,Cneo AK release,FGF22 binding
COc1cccc(CC2(CO)CCCN(S(=O)(=O)N(C)C)C2)c1 (stereo not given),-4,-6,x,3,x,0
Cc1cc(C)c(C(N)=O)c(Nc2ccc(F)cc2)n1,13,30,-1,-4,2,0
Cc1nn(Cc2ccc(F)cc2)c(C)c1NC(=O)c1nn(C)cc1Cl,x,-89,-4,x,0,x
Oc1ccc(NCc2ccccc2OCc2ccccc2)cc1,0,5,x,-2,x,0
CC(=O)Nc1ccc(NC(=O)COc2cccc3ccccc23)cc1,-3,5,-6,0,1,0
CNC(=O)CCSSCCC(=O)NC,-14,-4,5,3,x,0
Clc1ccc(-c2csc(N/N=C\c3cccnc3)n2)cc1,-21*,18,x,0,x,0
COc1ccccc1NC(=O)CSc1ccc(-c2ccccn2)nn1,-24,-36,x,3,1,0
CCCOc1ccc(/C(O)=C2/C(=O)C(=O)N(CCCn3ccnc3)C2c2ccc(C)o2)cc1 (stereo not given),-18*,8,5,-4,x,0
O=C(Nc1cccc(Cl)c1)OCCOCCOC(=O)Nc1cccc(Cl)c1,-22,23,2,0,-2,0
CSCCC(NS(=O)(=O)c1ccc(Cl)cc1)C(=O)OCC(=O)NC1CC1 (stereo not given),x,x,-7,x,2,x
Cc1cc(-c2nn(-c3ccccc3F)cc2CN2CCCC(CO)C2)c(C)s1 (stereo not given),3,-5,19,-5,1,43*
O=C(O)c1cccc(CN2C(=O)S/C(=C/c3ccccc3[N+](=O)[O-])C2=O)c1,-22*,22,1,3,x,0
Nc1cc(N2CCOCC2)c(Cl)cc1[N+](=O)[O-],-21*,22,x,4,x,0
Cc1ccc(S(=O)(=O)N2CC3(O)CN(C(=O)OC(C)C)N(C(=O)OC(C)C)CC3(OC(=O)Nc3cccs3)C2)cc1 (stereo not given),2,-53,8,12,-2,0
Cc1cc(C(=O)COc2ccc(-c3nnco3)cc2)c(C)n1Cc1ccccc1,x,65*,x,x,-2,x
O=C(c1ccco1)N(CCCN1CCOCC1)c1nc(-c2ccc(Cl)cc2)cs1,x,x,-32,x,-3,x
Cc1ccc(-n2nc3c(c2NC(=O)c2cccs2)CSC3)cc1,x,-29,2,x,-1,x
Oc1ccc(CNc2ccccc2F)c2cccnc12,-15,114*!,-5,x,3,0
CN(CC(=O)Nc1cccc(F)c1)C(=O)c1ccccc1Sc1ccccc1C#N,-12,12,x,5,1,1
O=C(CSc1nccc(=O)[nH]1)N1c2ccccc2CCc2ccccc21,-34*,x,2,2,2,0
Cc1ccc(N(Cc2ccccc2F)S(C)(=O)=O)cc1C,-43,x,-5,-4,0,0
Cc1ccc(S(=O)(=O)N(CC(=O)N/N=C/c2ccccc2C(=O)O)c2cc(Cl)cc(Cl)c2)cc1,8,-7,x,2,x,43*
